Here are results for 13 molecules from ChEMBL document CHEMBL1133370, “N-(sulfonamido)alkyl[tetrahydro-1H-benzo[e]indol-2-yl]amines: potent antagonists of human neuropeptide Y Y5 receptor” (Bioorg Med Chem Lett, 2000).

In general, pIC50 refers to the negative decadic logarithm of the IC50, by convention in mol/L.

The target in the assay is T1, Neuropeptide Y receptor type 5 (Homo sapiens, UniProt Q15761).
T1 sequence (Q15761 whole entry): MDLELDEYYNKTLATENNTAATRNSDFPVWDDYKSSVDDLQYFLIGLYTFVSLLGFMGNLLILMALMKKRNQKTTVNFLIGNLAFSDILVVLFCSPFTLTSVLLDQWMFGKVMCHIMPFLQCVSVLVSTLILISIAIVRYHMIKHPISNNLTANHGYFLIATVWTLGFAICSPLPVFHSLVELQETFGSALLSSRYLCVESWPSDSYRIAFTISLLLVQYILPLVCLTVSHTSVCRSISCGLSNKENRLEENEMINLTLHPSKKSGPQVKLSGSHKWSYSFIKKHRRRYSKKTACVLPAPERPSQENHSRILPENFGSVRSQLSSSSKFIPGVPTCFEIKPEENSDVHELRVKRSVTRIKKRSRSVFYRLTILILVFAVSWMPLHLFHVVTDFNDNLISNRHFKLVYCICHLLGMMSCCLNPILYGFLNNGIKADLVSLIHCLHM
The experiment in a line: Binding affinity for human Neuropeptide Y receptor type 5 in HEK293 cells. It counts as cell-based. The essentials: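 Membranes from HEK293 cells stably transfected with human NPY5 cDNA, prepared in 20 mM HEPES buffer with NaCl, 0.22 mM KH2PO4, 1.3 mM CaCl2, 0.8 mM MgSO4, pH 7.4. Centrifuged, washed, membrane radioactivity gamma-counted. Non-specific binding with 300 nM NPY. IC50 is 50% inhibition of specific binding, averaged over ≥2 experiments.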

pIC50: −log10 of the molar value.

On to `O=S(=O)(NC[C@H]1CC[C@H](CNC2=NC3CCc4cc(Cl)ccc4C3C2)CC1)c1ccccc1` (stereo partly drawn), for which the pIC50 was 7.27.

`COc1ccc2c(c1)CCC1N=C(NC(=O)[C@H]3CC[C@H](CNS(=O)(=O)c4ccccc4)CC3)CC21` (stereo partly drawn) showed a pIC50 of 7.04.

`COc1ccc2c(c1)CCC1N=C(NC[C@H]3CC[C@H](CNS(=O)(=O)c4ccccc4)CC3)CC21` (stereo partly drawn) showed a pIC50 of 7.24.

`O=C(NC1=NC2CCc3ccccc3C2C1)[C@H]1CC[C@H](CNS(=O)(=O)c2ccccc2)CC1` (stereo partly drawn) had a pIC50 of 7.22.

Regarding `N[C@@H](CCCCNS(=O)(=O)c1ccccc1F)C(=O)NC1=NC2CCc3cc(F)ccc3C2C1` (stereo partly drawn), the pIC50 is 6.69.

Consider `O=S(=O)(NC[C@H]1CC[C@H](CNC2=NC3CCc4ccccc4C3C2)CC1)c1ccccc1` (stereo partly drawn), for which the negative logarithm of the IC50 (pIC50) was 7.41.

In turn, `COc1ccc2c(c1)CCC1N=C(NC(=O)[C@H]3CC[C@H](CNS(=O)(=O)c4ccccc4F)CC3)CC21` (stereo partly drawn) had a pIC50 of 6.92.

`O=S(=O)(NC[C@H]1CC[C@H](CNC2=NC3CCc4cc(O)ccc4C3C2)CC1)c1ccccc1` (stereo partly drawn): the pIC50 is 9.00.

`COc1ccc2c(c1)CCC1N=C(NC[C@H]3CC[C@H](CNS(=O)(=O)c4ccccc4F)CC3)CC21` (stereo partly drawn) showed a pIC50 of 7.46.

In the case of `COc1ccc2c(c1)CCC(NCCc1ccc(OC)c(OC)c1)C2Cc1ccccc1` (stereo not drawn), the pIC50 is roughly 6.00.

The molecule `O=C(NC1=NC2CCc3cc(Cl)ccc3C2C1)[C@H]1CC[C@H](CNS(=O)(=O)c2ccccc2)CC1` (stereo partly drawn) gave a pIC50 of 6.95.

`COc1ccc2c(c1)CCC1N=C(NC(C)=O)CC21` (stereo not drawn) had a pIC50 of less than 6.00.

`O=C(NC1=NC2CCc3cc(O)ccc3C2C1)[C@H]1CC[C@H](CNS(=O)(=O)c2ccccc2)CC1` (stereo partly drawn) had a pIC50 of 8.05.
